# In ChEMBL document CHEMBL3769320, “Cell Penetrant Inhibitors of the KDM4 and KDM5 Families of Histone Lysine Demethylases. 2. Pyrido[3,4-d]pyrimidin-4(3H)-one Derivatives” (J Med Chem, 2016):
# What was measured:
# [1] = target: T1, Lysine-specific demethylase 4C (Homo sapiens, UniProt Q9H3R0); assay: Inhibition of N-terminal his-tagged full-length human KDM4C transfected in U2OS cells assessed as inhibition of H3K9Me3 demethylation for 24 hrs; type: cell-based
# T1 sequence (Q9H3R0 whole entry): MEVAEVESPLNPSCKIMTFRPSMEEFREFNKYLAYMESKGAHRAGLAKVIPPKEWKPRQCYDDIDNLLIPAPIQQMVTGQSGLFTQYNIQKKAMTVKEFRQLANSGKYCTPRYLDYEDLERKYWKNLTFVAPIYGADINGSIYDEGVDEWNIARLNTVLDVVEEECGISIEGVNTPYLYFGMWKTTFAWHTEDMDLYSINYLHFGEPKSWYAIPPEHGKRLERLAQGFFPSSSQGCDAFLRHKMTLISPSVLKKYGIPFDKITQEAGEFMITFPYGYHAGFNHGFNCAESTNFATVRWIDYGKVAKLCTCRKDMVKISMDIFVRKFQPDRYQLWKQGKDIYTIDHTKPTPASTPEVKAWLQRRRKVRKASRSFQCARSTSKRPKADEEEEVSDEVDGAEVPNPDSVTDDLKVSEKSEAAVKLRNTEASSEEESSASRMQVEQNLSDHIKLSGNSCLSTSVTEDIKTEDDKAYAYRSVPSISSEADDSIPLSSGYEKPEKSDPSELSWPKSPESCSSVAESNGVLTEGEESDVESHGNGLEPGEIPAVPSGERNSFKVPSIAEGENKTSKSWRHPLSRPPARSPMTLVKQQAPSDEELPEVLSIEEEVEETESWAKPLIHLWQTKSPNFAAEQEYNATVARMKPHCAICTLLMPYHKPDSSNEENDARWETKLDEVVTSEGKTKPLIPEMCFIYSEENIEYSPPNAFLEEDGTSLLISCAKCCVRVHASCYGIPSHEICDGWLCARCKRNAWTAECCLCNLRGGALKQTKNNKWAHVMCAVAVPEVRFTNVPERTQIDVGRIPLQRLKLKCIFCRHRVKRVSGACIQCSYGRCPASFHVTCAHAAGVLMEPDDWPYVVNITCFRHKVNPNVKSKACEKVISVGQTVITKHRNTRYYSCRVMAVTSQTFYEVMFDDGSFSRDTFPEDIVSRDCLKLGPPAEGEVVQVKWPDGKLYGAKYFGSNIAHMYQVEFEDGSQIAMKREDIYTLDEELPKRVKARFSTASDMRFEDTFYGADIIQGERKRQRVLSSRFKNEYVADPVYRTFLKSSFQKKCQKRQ
# [2] = Dissociation constant, pKa of the compound; type: physicochemical
# [3] = target: T1, Lysine-specific demethylase 4C; assay: Inhibition of N-terminal his-tagged human KDM4C expressed in Escherichia coli BL21(DE3) using trimethylated peptide substrate by RFMS assay
# [4] = target: Lysine-specific demethylase 6B (Homo sapiens, UniProt O15054); assay: Inhibition of KDM6B (unknown origin) by RFMS assay
# [5] = target: T2, Lysine-specific demethylase 4A (Homo sapiens, UniProt O75164); assay: Inhibition of KDM4A (unknown origin) by RFMS assay
# T2 sequence (O75164 whole entry): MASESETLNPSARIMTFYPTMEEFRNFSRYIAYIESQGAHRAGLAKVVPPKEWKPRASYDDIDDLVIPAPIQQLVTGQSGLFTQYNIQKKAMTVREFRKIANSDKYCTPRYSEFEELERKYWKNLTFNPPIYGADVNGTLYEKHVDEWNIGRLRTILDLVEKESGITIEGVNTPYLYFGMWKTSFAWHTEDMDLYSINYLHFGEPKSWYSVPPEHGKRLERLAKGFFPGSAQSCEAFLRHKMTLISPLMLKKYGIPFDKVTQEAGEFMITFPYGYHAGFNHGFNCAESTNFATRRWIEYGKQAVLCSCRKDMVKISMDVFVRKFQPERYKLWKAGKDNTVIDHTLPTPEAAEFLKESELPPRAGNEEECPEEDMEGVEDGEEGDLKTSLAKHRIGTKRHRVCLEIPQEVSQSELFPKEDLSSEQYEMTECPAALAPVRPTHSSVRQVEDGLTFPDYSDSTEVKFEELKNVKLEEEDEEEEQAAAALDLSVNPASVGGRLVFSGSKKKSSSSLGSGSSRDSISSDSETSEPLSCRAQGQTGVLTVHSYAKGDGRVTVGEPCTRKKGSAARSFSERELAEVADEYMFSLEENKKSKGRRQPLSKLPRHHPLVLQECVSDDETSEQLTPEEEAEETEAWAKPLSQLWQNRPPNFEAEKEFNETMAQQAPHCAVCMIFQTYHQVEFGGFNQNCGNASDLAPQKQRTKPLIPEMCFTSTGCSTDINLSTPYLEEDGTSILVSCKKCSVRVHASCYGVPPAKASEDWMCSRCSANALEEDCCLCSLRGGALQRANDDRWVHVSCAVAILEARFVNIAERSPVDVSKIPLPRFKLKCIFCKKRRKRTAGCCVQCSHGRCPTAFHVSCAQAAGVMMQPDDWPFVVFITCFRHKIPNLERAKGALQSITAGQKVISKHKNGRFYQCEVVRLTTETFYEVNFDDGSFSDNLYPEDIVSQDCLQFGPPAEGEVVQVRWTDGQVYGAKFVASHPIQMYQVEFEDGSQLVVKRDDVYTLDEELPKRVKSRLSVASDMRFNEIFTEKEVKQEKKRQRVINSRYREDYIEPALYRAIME
# physchem = conditions: buffer, pH 7.4
# [6] = target: T3, Lysine-specific demethylase 5C (Homo sapiens, UniProt P41229); assay: Inhibition of KDM5C catalytic domain (1 -764 aa) (unknown origin) expressed in Sf9 cells using H3K4Me3 peptide as substrate by RFMS assay
# [7] = target: T4, Lysine-specific demethylase 4D (Homo sapiens, UniProt Q6B0I6); assay: Inhibition of KDM4D (unknown origin) by RFMS assay
# T4 sequence (Q6B0I6 whole entry): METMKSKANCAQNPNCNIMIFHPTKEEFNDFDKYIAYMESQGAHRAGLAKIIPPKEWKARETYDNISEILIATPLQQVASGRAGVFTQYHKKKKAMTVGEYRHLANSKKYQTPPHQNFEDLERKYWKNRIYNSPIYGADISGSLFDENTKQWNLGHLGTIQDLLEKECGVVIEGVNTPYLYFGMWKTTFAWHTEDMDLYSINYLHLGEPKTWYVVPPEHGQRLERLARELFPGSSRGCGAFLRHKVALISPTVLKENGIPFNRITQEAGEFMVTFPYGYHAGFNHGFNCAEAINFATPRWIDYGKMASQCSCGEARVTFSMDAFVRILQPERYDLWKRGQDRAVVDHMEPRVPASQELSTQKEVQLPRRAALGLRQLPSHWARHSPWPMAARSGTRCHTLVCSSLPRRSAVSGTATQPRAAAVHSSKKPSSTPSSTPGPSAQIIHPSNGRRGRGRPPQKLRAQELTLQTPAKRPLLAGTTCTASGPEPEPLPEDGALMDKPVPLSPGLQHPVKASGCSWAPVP
# [8] = target: T5, Lysine-specific demethylase 4E (Homo sapiens, UniProt B2RXH2); assay: Inhibition of KDM4E (unknown origin) by RFMS assay
# T5 sequence (B2RXH2 whole entry): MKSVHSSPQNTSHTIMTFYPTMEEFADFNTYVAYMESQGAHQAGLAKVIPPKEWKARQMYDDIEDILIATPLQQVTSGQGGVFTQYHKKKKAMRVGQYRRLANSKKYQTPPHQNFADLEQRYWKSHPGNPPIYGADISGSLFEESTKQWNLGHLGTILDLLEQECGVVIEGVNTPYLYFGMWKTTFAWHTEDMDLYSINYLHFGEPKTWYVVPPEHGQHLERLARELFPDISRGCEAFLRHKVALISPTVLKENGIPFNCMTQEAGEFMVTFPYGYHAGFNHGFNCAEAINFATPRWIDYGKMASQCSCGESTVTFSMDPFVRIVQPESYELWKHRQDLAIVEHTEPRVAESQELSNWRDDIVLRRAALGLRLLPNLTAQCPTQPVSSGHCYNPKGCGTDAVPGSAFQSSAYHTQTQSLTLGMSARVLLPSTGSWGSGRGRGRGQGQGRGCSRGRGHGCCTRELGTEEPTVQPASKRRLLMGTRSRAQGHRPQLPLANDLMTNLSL
# [9] = target: T1, Lysine-specific demethylase 4C; assay: Inhibition of N-terminal HALO-tagged full-length human KDM4C transfected in U2OS cells assessed as inhibition of H3K9Me3 demethylation for 24 hrs
# [10] = target: T3, Lysine-specific demethylase 5C; assay: Inhibition of human KDM5C transfected in U2OS cells assessed as inhibition of […] demethylation for 24 hrs; type: cell-based; conditions: read-out: pIC50 (converted)
# How it was run: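 High-content cell imaging assay in U2OS cells overexpressing KDM5C, the same cell type as the KDM4C cellular mechanistic assay. Cellular potency reported as pIC50.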
# Prolyl hydroxylase EGLN3 = Prolyl hydroxylase EGLN3 (Homo sapiens, UniProt Q9H6Z9); assay: Inhibition of full-length EGLN3 (unknown origin) expressed in Escherichia coli BL21(DE3) cells by HTRF assay
# Sequence of Prolyl hydroxylase EGLN3 (Q9H6Z9 whole entry): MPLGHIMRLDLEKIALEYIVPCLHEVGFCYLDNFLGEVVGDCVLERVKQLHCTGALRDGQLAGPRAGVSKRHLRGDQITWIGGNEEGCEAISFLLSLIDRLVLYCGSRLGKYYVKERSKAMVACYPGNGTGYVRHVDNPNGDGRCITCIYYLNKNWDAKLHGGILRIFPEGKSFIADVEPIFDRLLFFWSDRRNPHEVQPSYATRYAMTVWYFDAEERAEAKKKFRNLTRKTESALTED
# T3 sequence (P41229 whole entry, the tested form may be a part): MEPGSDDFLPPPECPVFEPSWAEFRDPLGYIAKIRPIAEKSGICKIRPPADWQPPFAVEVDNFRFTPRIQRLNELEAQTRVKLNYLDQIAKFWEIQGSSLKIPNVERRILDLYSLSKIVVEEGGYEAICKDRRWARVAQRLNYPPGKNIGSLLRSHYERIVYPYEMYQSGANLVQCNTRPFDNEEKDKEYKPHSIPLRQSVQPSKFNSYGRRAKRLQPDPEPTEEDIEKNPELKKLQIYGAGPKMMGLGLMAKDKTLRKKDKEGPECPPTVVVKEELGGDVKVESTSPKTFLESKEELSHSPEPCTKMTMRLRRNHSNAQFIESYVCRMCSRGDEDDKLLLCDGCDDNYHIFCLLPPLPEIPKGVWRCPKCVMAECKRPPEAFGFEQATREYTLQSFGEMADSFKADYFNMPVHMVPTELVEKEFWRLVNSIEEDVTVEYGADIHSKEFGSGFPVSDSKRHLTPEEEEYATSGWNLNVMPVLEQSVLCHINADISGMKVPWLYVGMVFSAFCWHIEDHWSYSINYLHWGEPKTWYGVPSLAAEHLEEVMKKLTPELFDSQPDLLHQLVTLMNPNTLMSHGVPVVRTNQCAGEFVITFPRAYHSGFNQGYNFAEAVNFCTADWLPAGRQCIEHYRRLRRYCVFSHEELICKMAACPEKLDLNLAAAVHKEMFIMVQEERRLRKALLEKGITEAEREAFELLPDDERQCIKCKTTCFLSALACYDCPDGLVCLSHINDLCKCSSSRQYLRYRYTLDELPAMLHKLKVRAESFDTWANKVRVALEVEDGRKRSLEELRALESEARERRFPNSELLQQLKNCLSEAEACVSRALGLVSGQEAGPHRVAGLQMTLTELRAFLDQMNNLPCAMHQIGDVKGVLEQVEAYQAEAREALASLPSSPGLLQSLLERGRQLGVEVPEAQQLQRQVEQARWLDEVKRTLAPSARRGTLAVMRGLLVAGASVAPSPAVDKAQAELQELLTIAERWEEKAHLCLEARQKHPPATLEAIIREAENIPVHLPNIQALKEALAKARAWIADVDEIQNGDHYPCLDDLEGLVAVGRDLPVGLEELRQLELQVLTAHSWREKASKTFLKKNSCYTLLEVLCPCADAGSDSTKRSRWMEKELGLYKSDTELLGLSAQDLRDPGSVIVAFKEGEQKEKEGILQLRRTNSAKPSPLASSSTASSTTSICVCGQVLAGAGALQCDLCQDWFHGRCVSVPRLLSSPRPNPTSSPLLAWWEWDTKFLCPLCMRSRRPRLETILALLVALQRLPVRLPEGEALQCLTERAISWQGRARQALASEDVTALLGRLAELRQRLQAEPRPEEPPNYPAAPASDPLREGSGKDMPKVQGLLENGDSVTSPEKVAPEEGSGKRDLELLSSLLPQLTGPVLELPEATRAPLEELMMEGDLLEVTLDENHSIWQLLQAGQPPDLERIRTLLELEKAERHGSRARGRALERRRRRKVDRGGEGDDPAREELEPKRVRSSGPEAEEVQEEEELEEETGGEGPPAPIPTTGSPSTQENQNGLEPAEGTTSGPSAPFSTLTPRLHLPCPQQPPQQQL
# Sequence of Lysine-specific demethylase 6B (O15054 whole entry): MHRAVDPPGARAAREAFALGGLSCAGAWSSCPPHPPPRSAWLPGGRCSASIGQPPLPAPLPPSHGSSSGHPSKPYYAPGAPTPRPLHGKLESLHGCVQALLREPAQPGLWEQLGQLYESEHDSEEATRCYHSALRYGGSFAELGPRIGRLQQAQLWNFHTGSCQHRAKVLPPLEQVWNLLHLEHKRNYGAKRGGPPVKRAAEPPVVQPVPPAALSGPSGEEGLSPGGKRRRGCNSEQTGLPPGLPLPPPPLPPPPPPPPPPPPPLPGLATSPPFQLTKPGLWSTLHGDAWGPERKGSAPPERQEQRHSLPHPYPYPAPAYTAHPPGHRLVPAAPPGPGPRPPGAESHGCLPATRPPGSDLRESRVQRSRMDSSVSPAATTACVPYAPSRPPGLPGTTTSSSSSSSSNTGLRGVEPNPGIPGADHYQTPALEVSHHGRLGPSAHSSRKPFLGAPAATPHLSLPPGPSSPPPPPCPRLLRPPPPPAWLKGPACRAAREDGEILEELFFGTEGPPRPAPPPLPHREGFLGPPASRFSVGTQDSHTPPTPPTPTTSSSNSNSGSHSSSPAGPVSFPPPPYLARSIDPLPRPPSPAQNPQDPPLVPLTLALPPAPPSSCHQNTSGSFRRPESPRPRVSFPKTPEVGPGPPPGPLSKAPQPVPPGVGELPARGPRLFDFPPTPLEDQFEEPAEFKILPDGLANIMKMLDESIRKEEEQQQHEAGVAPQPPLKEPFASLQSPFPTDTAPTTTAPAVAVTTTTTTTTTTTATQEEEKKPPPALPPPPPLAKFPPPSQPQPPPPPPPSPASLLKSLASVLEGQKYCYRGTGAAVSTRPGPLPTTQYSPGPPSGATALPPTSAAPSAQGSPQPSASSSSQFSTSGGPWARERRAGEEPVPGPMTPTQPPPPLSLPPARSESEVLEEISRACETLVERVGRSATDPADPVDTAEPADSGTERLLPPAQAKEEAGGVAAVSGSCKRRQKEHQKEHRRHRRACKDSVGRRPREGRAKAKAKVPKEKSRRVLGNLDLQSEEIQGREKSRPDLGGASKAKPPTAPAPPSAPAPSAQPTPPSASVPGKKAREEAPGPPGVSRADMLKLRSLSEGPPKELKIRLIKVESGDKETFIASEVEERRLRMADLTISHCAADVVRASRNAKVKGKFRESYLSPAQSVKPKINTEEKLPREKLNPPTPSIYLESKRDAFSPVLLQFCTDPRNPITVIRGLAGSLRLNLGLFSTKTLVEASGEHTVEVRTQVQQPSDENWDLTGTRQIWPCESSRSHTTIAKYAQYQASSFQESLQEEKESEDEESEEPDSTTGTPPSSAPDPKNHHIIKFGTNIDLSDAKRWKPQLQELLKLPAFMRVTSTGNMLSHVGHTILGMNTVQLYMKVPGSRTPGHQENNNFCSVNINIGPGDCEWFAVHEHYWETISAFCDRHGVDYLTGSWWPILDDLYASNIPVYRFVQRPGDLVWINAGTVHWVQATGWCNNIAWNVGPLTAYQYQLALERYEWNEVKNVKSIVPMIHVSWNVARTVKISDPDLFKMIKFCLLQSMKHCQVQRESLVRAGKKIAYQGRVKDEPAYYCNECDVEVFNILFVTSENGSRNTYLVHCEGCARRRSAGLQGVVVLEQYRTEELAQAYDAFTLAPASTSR
SMILES,IC50 [1] [nM],pKa [2],IC50 [3] [nM],IC50 [4] [nM],IC50 [5] [nM],logD (physchem),IC50 [6] [nM],IC50 [7] [nM],IC50 [8] [nM],IC50 [9] [nM],IC50 [10] [nM],IC50 (Prolyl hydroxylase EGLN3) [nM]
CCOc1nc2cnccc2c(=O)[nH]1,63100,7.5,1000,–,–,–,–,–,–,–,–,–
CCNc1nc2cnccc2c(=O)[nH]1,–,8.6,3160,–,–,–,–,–,–,–,–,–
CCCc1nc2cnccc2c(=O)[nH]1,–,8.8,12600,–,–,–,–,–,–,–,–,–
CCSc1nc2cnccc2c(=O)[nH]1,> 100000,6.8,794,–,–,–,–,–,–,–,–,–
O=c1[nH]c(Oc2cnn(Cc3ccccc3)c2)nc2cnccc12,5010,–,501,> 100000,631,1.8,63.1,398,501,2000,3980,> 100000
